Activity calls are given as the source filed them. The rule behind the calls is not given here.
Legend:
[1] = system: KB-VIN; assay: Induction of apoptosis in human KB-VIN cells assessed as increase in cleaved caspase-3 expression at 0.1 uM measured after 48 hrs by Western blot analysis; assay type: functional, cell-based
Method in brief: (§1)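 Resistant KB cells attached overnight, then drug-treated at the stated concentrations and times (24 h or 48 h). Lysates were immunoblotted for cleaved PARP, caspase-3, -8 and -9, and γH2AX, with anti-mouse or anti-rabbit IgG secondaries.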

[2] = system: KB; assay: Antiproliferative activity against human KB cells incubated for 48 hrs by SRB assay; assay type: functional
Method in brief: (§2)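 KB parental and resistant sublines kept in RPMI 1640 with 5% FBS at 37 °C, 5% CO2. Cells plated, left overnight, then given graded compound concentrations for 48 h. A time-zero plate was fixed with 10% TCA at dosing. Cells were stained with 0.4% SRB in 1% acetic acid, unbound dye washed off, bound dye dissolved in 10 mM Tris base, and absorbance read at 515 nm.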

[3] = system: KB-VIN; assay: Induction of apoptosis in human KB-VIN cells assessed as increase in activated gammaH2AX expression at 0.1 uM measured after 24 hrs by Western blot analysis; assay type: functional, cell-based; method in brief: as §1
[4] = system: KB-VIN; assay: Induction of apoptosis in human KB-VIN cells assessed as increase in cleaved caspase-9 expression at 0.1 uM measured after 24 hrs by Western blot analysis; assay type: functional, cell-based; method in brief: as §1
[5] = system: KB-VIN; assay: Cell cycle arrest in human KB-VIN cells assessed as increase in accumulation at sub-G1 phase at 0.1 uM measured after 48 hrs by propidium iodide staining based flow cytometry; assay type: functional
Method in brief: (§3)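 Cells seeded at 2.5×10^5 per well and exposed to DMSO or compound for the stated times. They were washed in PBS and fixed overnight in ice-cold 70% ethanol at −20 °C. Staining used propidium iodide 80 µg/mL with 0.1% Triton X-100 and RNase A 100 µg/mL in PBS. DNA content was read by FACScan flow cytometry.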

[6] = target: T1, Tubulin (Homo sapiens) (UniProt P68371+Q9H4B7+P0DPH7+P68366+Q13509+Q71U36+P04350+Q3ZCM7+P07437+P68363+Q9BQE3+Q6PEY2+Q13885+Q9BVA1+Q9BUF5); assay: Induction of microtubule disruption in human KB-VIN cells assessed as polymerized fraction at 1 uM measured after 16 hrs by SDS-PAGE analysis (reference value: 23.1 to 25.5%); assay type: cell-based
Method in brief: (§4)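 KB-Vin or KB-7D cells treated 16 h, then lysed 5 min at 37 °C in the dark in hypotonic buffer (1% NP-40, 1 mmol/L MgCl2, 2 mmol/L EGTA, 50 mmol/L Tris-HCl pH 6.8, protease inhibitors). Spun 13000 rpm, 10 min, room temperature. Soluble supernatant and resuspended polymerized pellet run on SDS-PAGE.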

[7] = system: KB-VIN; assay: Induction of apoptosis in human KB-VIN cells assessed as increase in cleaved caspase-9 expression at 0.1 uM measured after 48 hrs by Western blot analysis; assay type: functional, cell-based; method in brief: as §1
[8] = Antiproliferative activity against human KB-VIN cells incubated for 48 hrs by SRB assay; assay type: functional; details: KBVIN; method in brief: as §2
[9] = target: T1, Tubulin (Homo sapiens); assay: Induction of microtubule disruption in human KB-VIN cells assessed as polymerized fraction at 0.01 uM measured after 16 hrs by SDS-PAGE analysis (reference value: 23.1 to 25.5%); assay type: cell-based; method in brief: as §4
[10] = system: KB-VIN; assay: Induction of apoptosis in human KB-VIN cells assessed as increase in cleaved caspase-8 expression at 0.1 uM measured after 48 hrs by Western blot analysis; assay type: functional, cell-based; method in brief: as §1
[11] = target: T1, Tubulin (Homo sapiens); assay: Induction of microtubule disruption in human KB-VIN cells at 1 uM measured after 24 hrs by DAPI staining based deconvolution fluorescence microscopic analysis; assay type: cell-based
Method in brief: (§5)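 Cells on glass coverslips treated 24 h, fixed in 4% paraformaldehyde for 15 min, and permeabilized with 0.5% Triton X-100. Blocked in PBS/2% BSA, stained with anti-beta-tubulin (1:250) and Alexa 488 anti-mouse (1:250), and mounted with DAPI. Imaged by wide-field deconvolution microscopy.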

[12] = system: KB-VIN; assay: Induction of apoptosis in human KB-VIN cells assessed as increase in cleaved PARP expression at 0.1 uM measured after 48 hrs by Western blot analysis; assay type: functional, cell-based; method in brief: as §1
[13] = target: T1, Tubulin (Homo sapiens); assay: Induction of microtubule disruption in human KB7D cells assessed as polymerized fraction at 0.01 uM measured after 16 hrs by SDS-PAGE analysis (reference value: 26.4 to 29%); assay type: cell-based; method in brief: as §4
[14] = target: T1, Tubulin (Homo sapiens); assay: Induction of microtubule disruption in human KB7D cells assessed as polymerized fraction at 1 uM measured after 16 hrs by SDS-PAGE analysis (reference value: 26.4 to 29%); assay type: cell-based; method in brief: as §4
[15] = target: T1, Tubulin (Homo sapiens); assay: Induction of microtubule disruption in human KB7D cells at 1 uM measured after 24 hrs by DAPI staining based deconvolution fluorescence microscopic analysis; assay type: cell-based; method in brief: as §5
[16] = system: KB-VIN; assay: Induction of apoptosis in human KB-VIN cells assessed as increase in cleaved PARP expression at 0.1 uM measured after 24 hrs by Western blot analysis; assay type: functional, cell-based; method in brief: as §1
[17] = system: KB-VIN; assay: Induction of apoptosis in human KB-VIN cells assessed as increase in activated gammaH2AX expression at 0.1 uM measured after 48 hrs by Western blot analysis; assay type: functional, cell-based; method in brief: as §1
[18] = system: KB-VIN; assay: Cell cycle arrest in human KB-VIN cells assessed as increase in accumulation at sub-G1 phase at 0.01 to 0.1 uM measured after 24 hrs by propidium iodide staining based flow cytometry; assay type: functional; details: dose 0.01-0.1 µM; method in brief: as §3
[19] = system: KB-VIN; assay: Induction of apoptosis in human KB-VIN cells assessed as increase in cleaved caspase-8 expression at 0.1 uM measured after 24 hrs by Western blot analysis; assay type: functional, cell-based; method in brief: as §1
[20] = target: T1, Tubulin (Homo sapiens); assay: Induction of microtubule disruption in human KB7D cells assessed as polymerized fraction at 0.1 uM measured after 16 hrs by SDS-PAGE analysis (reference value: 26.4 to 29%); assay type: cell-based; method in brief: as §4
[21] = system: KB-VIN; assay: Induction of apoptosis in human KB-VIN cells assessed as increase in cleaved caspase-3 expression at 0.1 uM measured after 24 hrs by Western blot analysis; assay type: functional, cell-based; method in brief: as §1
[22] = target: T1, Tubulin (Homo sapiens); assay: Induction of microtubule disruption in human KB-VIN cells assessed as polymerized fraction at 0.1 uM measured after 16 hrs by SDS-PAGE analysis (reference value: 23.1 to 25.5%); assay type: cell-based; method in brief: as §4
[23] = target: T1, Tubulin (Homo sapiens); assay: Induction of microtubule aggregation in human KB-VIN cells assessed as polymerized fraction at 1 uM measured after 16 hrs by SDS-PAGE analysis (reference value: 34%); assay type: cell-based; method in brief: as §4
[24] = target: T1, Tubulin (Homo sapiens); assay: Induction of microtubule aggregation in human KB-VIN cells at 1 uM measured after 24 hrs by DAPI staining based deconvolution fluorescence microscopic analysis; assay type: cell-based; method in brief: as §5
[25] = target: T1, Tubulin (Homo sapiens); assay: Induction of microtubule aggregation in human KB7D cells assessed as polymerized fraction at 0.1 uM measured after 16 hrs by SDS-PAGE analysis (reference value: 34%); assay type: cell-based; method in brief: as §4
[26] = target: T1, Tubulin (Homo sapiens); assay: Induction of microtubule aggregation in human KB7D cells assessed as polymerized fraction at 0.01 uM measured after 16 hrs by SDS-PAGE analysis (reference value: 34%); assay type: cell-based; method in brief: as §4
[27] = target: T1, Tubulin (Homo sapiens); assay: Induction of microtubule aggregation in human KB7D cells at 1 uM measured after 24 hrs by DAPI staining based deconvolution fluorescence microscopic analysis; assay type: cell-based; method in brief: as §5
[28] = target: T1, Tubulin (Homo sapiens); assay: Induction of microtubule aggregation in human KB-VIN cells assessed as polymerized fraction at 0.01 uM measured after 16 hrs by SDS-PAGE analysis (reference value: 34%); assay type: cell-based; method in brief: as §4
[29] = target: T1, Tubulin (Homo sapiens); assay: Induction of microtubule aggregation in human KB7D cells assessed as polymerized fraction at 1 uM measured after 16 hrs by SDS-PAGE analysis (reference value: 34%); assay type: cell-based; method in brief: as §4
[30] = target: T1, Tubulin (Homo sapiens); assay: Induction of microtubule aggregation in human KB-VIN cells assessed as polymerized fraction at 0.1 uM measured after 16 hrs by SDS-PAGE analysis (reference value: 34%); assay type: cell-based; method in brief: as §4

Q: Which Activity [1] does the source give for `CC[C@]1(O)C[C@H]2CN(CCc3c([nH]c4ccccc34)[C@@](C(=O)OC)(c3cc4c(cc3OC)N(C=O)[C@H]3[C@@](O)(C(=O)OC)[C@H](OC(C)=O)[C@]5(CC)C=CCN6CC[C@]43[C@@H]65)C2)C1` [VINCRISTINE] here?
A: Active

Q: What about the GI50 [2] of the same molecule?
A: 1.86 nM

Q: What about the Activity [3] of the same molecule?
A: Active

Q: And the Activity [4]?
A: Active

Q: What about the Activity [5] of the same molecule?
A: Active

Q: And the Activity [6]?
A: 25.2%

Q: What about the Activity [7] of the same molecule?
A: Active

Q: And the GI50 [8]?
A: 219 nM

Q: What about the Activity [9] of the same molecule?
A: 25.5%

Q: What about the Activity [10] of the same molecule?
A: Active

Q: And the Activity [11]?
A: Active

Q: And the Activity [12]?
A: Active

Q: What about the Activity [13] of the same molecule?
A: 30.4%

Q: And the Activity [14]?
A: 29.1%

Q: And the Activity [15]?
A: Active

Q: And the Activity [16]?
A: Active

Q: What about the Activity [17] of the same molecule?
A: Active

Q: What about the Activity [18] of the same molecule?
A: Active

Q: And the Activity [19]?
A: Active

Q: And the Activity [20]?
A: 25.8%

Q: What about the Activity [21] of the same molecule?
A: Active

Q: What about the Activity [22] of the same molecule?
A: 28.8%

Q: Which Activity [23] does the source give for `CC(=O)O[C@H]1C(=O)[C@@]2(C)[C@H]([C@H](OC(=O)c3ccccc3)[C@]3(O)C[C@H](OC(=O)[C@H](O)[C@@H](NC(=O)c4ccccc4)c4ccccc4)C(C)=C1C3(C)C)[C@]1(OC(C)=O)CO[C@@H]1C[C@@H]2O` here?
A: 46.1%

Q: What about the Activity [24] of the same molecule?
A: Active

Q: What about the Activity [25] of the same molecule?
A: 59.7%

Q: What about the Activity [26] of the same molecule?
A: 45.9%

Q: And the Activity [27]?
A: Active

Q: And the Activity [28]?
A: 41.1%

Q: And the Activity [29]?
A: 61.5%

Q: What about the Activity [30] of the same molecule?
A: 45.9%
